# Laboratory results published in PubChem BioAssay.
# Calls of active or inactive are those of the source.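 Rule for the calls, unless noted: active = duplicate-averaged activation above buffer control mean plus 5 SD of those controls; inactive = the rest.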
# Test system: not listed separately
# Assay: thallium flux activation in parental CHO cells, counter-screen for KCNQ1 potentiator project (AID 493006);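 for activation: fluorescence ratio of max minus min over baseline after K+ and Tl+ depolarization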
# Settings: parental CHO-K1 cells, FluxOR thallium flux, at 10 µM; active compounds read high
# Procedure, shortened: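 Material: parental CHO-K1 cells, FluxOR dye-loaded; Also added: Potassium/thallium depolarization pulse; Schedule: overnight 37 °C plating, 90 min dye, 20 min dark compound; Signal: kinetic FluxOR fluorescence, 10 s baseline, 110 s after stimulus.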
SMILES,outcome,activation
Cc1ccc(C)c(N(CC(=O)NC2CCCC2)C(=O)CCC(=O)Nc2nccs2)c1,inactive,
O=C(ONC1=NCCCCC1)c1ccc(Cl)cc1,inactive,
O=C(Nc1cccc2cccnc12)c1ccc(Br)o1,inactive,
O=C1CCC(C(=O)N2CCSCC2)CN1Cc1cccc(C(F)(F)F)c1 (stereo not given),inactive,
Cc1ccc(OCCCC(=O)NCc2ccco2)c(C)c1,inactive,
COC(=O)c1ccc(C(=O)NC(=S)Nc2nc3c(s2)CCCC3)cc1,,210% (active)
COc1ccc(N2CCN(C(=S)NC(=O)c3cccs3)CC2)c([N+](=O)[O-])c1,,139% (active)
COc1ccc(NC(=O)CN(C)C(=O)c2ccc(N3CCOCC3)c([N+](=O)[O-])c2)cc1,,151% (active)
Cc1ccc(OCC(=O)NCCCNC(=O)c2ccncc2)cc1C,inactive,
CC(C)(C)c1ccc(Oc2ccc(N)cn2)cc1,,260% (active)
O=S(=O)(Nc1ccccc1Cl)c1ccc(NS(=O)(=O)c2cccs2)cc1,inactive,
Cc1nonc1NC(=O)OC1CCCCC1,inactive,
COc1ccccc1-n1cnc2cc(NCc3ccco3)ccc21,inactive,
Cc1ccc(-n2c(=S)[nH]c3sc4c(c3c2=O)CCC4)cc1,,158% (active)
O=C(COc1ccccc1)N1CCN(S(=O)(=O)c2cccs2)CC1,inactive,
CCSc1nnc(NC(=O)C2C3C=CC(C3)C2C(=O)O)s1 (stereo not given),inactive,
CN1C(=O)/C(=N\OC(=O)c2cccc3ccccc23)c2ccccc21,inactive,
COc1ccc(/C=N/NC(=O)c2[nH]nc3c2CCc2ccccc2-3)cc1OC,,240% (active)
CC1=C(C)/C(=N\OS(=O)(=O)c2ccccc2)C=CC1=O,inactive,
Cc1ccc(NC2=C(NC(=O)c3ccccc3)C(=O)c3ccccc3C2=O)cc1Cl,inactive,

SMILES,outcome,activation
Cc1cc(NC(c2cccnc2)c2c(C)[nH]c3ccccc23)no1 (stereo not given),inactive,
CN1CCN(c2nc(-c3cccs3)cc(C(F)(F)F)n2)CC1,,142% (active)
COc1ccc([N+](=O)[O-])cc1NC(=O)c1cccnc1,inactive,
CCCN1CCC(NC(=S)Nc2cccc(Cl)c2Cl)CC1,inactive,
CSc1ccc(NC(=O)CC(C)=O)cc1,inactive,
Cc1ccc(N=Nc2ccc(O)c3ncccc23)cc1C,,154% (active)
CC1CCCC(NC(=S)NC(=O)c2cncc(Br)c2)C1C (stereo not given),inactive,
Cc1cc(C)cc(OCC(O)Cn2nc(C)cc2C)c1 (stereo not given),inactive,
Nc1cc(=O)[nH]c(SCC(=O)N2CCN(S(=O)(=O)c3ccc4ccccc4c3)CC2)n1,inactive,
COC(=O)c1sc(NC(=S)NC(=O)c2ccccc2C)nc1C,,187% (active)
S=C(N/N=C/c1ccccc1Cl)Nc1cccc(Cl)c1Cl,inactive,
Cc1ccccc1N(CC(=O)N/N=C/c1cc(C)n(-c2ccccc2C)c1C)S(C)(=O)=O,inactive,
CSC(C(=O)c1cc2ccccc2o1)c1ccccc1 (stereo not given),inactive,
O=C(Cn1ncc2c(=O)oc3ccccc3c21)N1CCN(C(=O)c2ccco2)CC1,inactive,
COc1cccc2sc(Nc3nnc(-c4cccs4)o3)nc12,,396% (active)
Cc1cc(C)nc(NC(=O)/C=C/c2ccccc2Cl)n1,inactive,
COCCN(Cc1cc2cc3c(cc2nc1Cl)OCO3)C(=O)c1ccc(C)cc1,inactive,
CCCOc1ccc(CN(CCC#N)C(=S)NC(=O)c2ccccc2)cc1,,288% (active)
CC(C)CN1C(=O)/C(=C/c2cccs2)NC1=S,,392% (active)
O=C(NC(=S)N1CCN(c2ccc(C(F)(F)F)cc2[N+](=O)[O-])CC1)c1cccs1,,176% (active)

# Biological target: Potassium voltage-gated channel subfamily KQT member 1 (Homo sapiens) (UniProt P51787)
# Assay: KCNQ1 potassium channel potentiators, confirmation, FluxOR thallium flux, CHO cells, duplicates (AID 493007;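 active = potentiation averaged over duplicate wells exceeding buffer-only control mean by more than 3 SD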;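 for outcome: cells depolarized by a potassium plus thallium sulfate stimulus after compound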)
# Settings: KCNQ1 cell line, FluxOR thallium flux fluorescence, at 10 µM; active compounds read high, % of reference activator effect, buffer zero
# Procedure, shortened: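 System: KCNQ1-expressing CHO cell line; technique: kinetic thallium influx fluorescence with FluxOR dye, 10 s baseline, 110 s post-stimulus; timing: dye 90 min then compound 20 min, both at room temperature; controls: buffer-only wells as 0% and R-L3 activator as 100%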
# Potassium voltage-gated channel subfamily KQT member 1 (Homo sapiens), sequence (P51787 whole entry, looked up): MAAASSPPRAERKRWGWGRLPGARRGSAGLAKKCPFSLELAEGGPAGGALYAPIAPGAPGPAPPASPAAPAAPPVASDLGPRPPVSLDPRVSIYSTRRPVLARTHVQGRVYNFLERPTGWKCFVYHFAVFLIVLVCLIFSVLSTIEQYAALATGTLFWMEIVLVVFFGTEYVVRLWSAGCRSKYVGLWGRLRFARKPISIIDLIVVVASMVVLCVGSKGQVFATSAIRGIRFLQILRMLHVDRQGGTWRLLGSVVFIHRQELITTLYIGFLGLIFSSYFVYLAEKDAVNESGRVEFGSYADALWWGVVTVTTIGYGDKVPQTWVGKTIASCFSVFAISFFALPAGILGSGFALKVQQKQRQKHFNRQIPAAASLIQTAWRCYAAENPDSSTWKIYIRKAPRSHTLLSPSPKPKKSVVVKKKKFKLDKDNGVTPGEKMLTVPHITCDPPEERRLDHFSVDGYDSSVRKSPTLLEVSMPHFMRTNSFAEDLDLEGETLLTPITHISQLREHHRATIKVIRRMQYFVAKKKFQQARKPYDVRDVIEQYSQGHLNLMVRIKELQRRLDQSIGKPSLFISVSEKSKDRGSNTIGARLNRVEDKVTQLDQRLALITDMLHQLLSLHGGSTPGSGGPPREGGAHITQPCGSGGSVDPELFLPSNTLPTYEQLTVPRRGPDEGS
SMILES,outcome,potentiation
Cc1ccc(C)c(N(CC(=O)NC2CCCC2)C(=O)CCC(=O)Nc2nccs2)c1,inactive,
O=C(ONC1=NCCCCC1)c1ccc(Cl)cc1,inactive,
O=C(Nc1cccc2cccnc12)c1ccc(Br)o1,inactive,
O=C1CCC(C(=O)N2CCSCC2)CN1Cc1cccc(C(F)(F)F)c1 (stereo not given),inactive,
Cc1ccc(OCCCC(=O)NCc2ccco2)c(C)c1,inactive,
COC(=O)c1ccc(C(=O)NC(=S)Nc2nc3c(s2)CCCC3)cc1,,169% (active)
COc1ccc(N2CCN(C(=S)NC(=O)c3cccs3)CC2)c([N+](=O)[O-])c1,,74.5% (active)
COc1ccc(NC(=O)CN(C)C(=O)c2ccc(N3CCOCC3)c([N+](=O)[O-])c2)cc1,,22% (active)
Cc1ccc(OCC(=O)NCCCNC(=O)c2ccncc2)cc1C,inactive,
CC(C)(C)c1ccc(Oc2ccc(N)cn2)cc1,,81.5% (active)
O=S(=O)(Nc1ccccc1Cl)c1ccc(NS(=O)(=O)c2cccs2)cc1,,26.5% (active)
Cc1nonc1NC(=O)OC1CCCCC1,inactive,
COc1ccccc1-n1cnc2cc(NCc3ccco3)ccc21,,34.5% (active)
Cc1ccc(-n2c(=S)[nH]c3sc4c(c3c2=O)CCC4)cc1,,42.5% (active)
O=C(COc1ccccc1)N1CCN(S(=O)(=O)c2cccs2)CC1,inactive,
CCSc1nnc(NC(=O)C2C3C=CC(C3)C2C(=O)O)s1 (stereo not given),inactive,
CN1C(=O)/C(=N\OC(=O)c2cccc3ccccc23)c2ccccc21,inactive,
COc1ccc(/C=N/NC(=O)c2[nH]nc3c2CCc2ccccc2-3)cc1OC,,85% (active)
CC1=C(C)/C(=N\OS(=O)(=O)c2ccccc2)C=CC1=O,inactive,
Cc1ccc(NC2=C(NC(=O)c3ccccc3)C(=O)c3ccccc3C2=O)cc1Cl,inactive,

SMILES,outcome,potentiation
Cc1cc(NC(c2cccnc2)c2c(C)[nH]c3ccccc23)no1 (stereo not given),inactive,
CN1CCN(c2nc(-c3cccs3)cc(C(F)(F)F)n2)CC1,inactive,
COc1ccc([N+](=O)[O-])cc1NC(=O)c1cccnc1,inactive,
CCCN1CCC(NC(=S)Nc2cccc(Cl)c2Cl)CC1,inactive,
CSc1ccc(NC(=O)CC(C)=O)cc1,inactive,
Cc1ccc(N=Nc2ccc(O)c3ncccc23)cc1C,,24.5% (active)
CC1CCCC(NC(=S)NC(=O)c2cncc(Br)c2)C1C (stereo not given),,32% (active)
Cc1cc(C)cc(OCC(O)Cn2nc(C)cc2C)c1 (stereo not given),inactive,
Nc1cc(=O)[nH]c(SCC(=O)N2CCN(S(=O)(=O)c3ccc4ccccc4c3)CC2)n1,inactive,
COC(=O)c1sc(NC(=S)NC(=O)c2ccccc2C)nc1C,,50% (active)
S=C(N/N=C/c1ccccc1Cl)Nc1cccc(Cl)c1Cl,,71% (active)
Cc1ccccc1N(CC(=O)N/N=C/c1cc(C)n(-c2ccccc2C)c1C)S(C)(=O)=O,inactive,
CSC(C(=O)c1cc2ccccc2o1)c1ccccc1 (stereo not given),inactive,
O=C(Cn1ncc2c(=O)oc3ccccc3c21)N1CCN(C(=O)c2ccco2)CC1,inactive,
COc1cccc2sc(Nc3nnc(-c4cccs4)o3)nc12,,250% (active)
Cc1cc(C)nc(NC(=O)/C=C/c2ccccc2Cl)n1,inactive,
COCCN(Cc1cc2cc3c(cc2nc1Cl)OCO3)C(=O)c1ccc(C)cc1,inactive,
CCCOc1ccc(CN(CCC#N)C(=S)NC(=O)c2ccccc2)cc1,,134% (active)
CC(C)CN1C(=O)/C(=C/c2cccs2)NC1=S,,180% (active)
O=C(NC(=S)N1CCN(c2ccc(C(F)(F)F)cc2[N+](=O)[O-])CC1)c1cccs1,,75% (active)
